Test results reported in ChEMBL document CHEMBL4261639, “Cell-Active Small Molecule Inhibitors of the DNA-Damage Repair Enzyme Poly(ADP-ribose) Glycohydrolase (PARG): Discovery and Optimization of Orally Bioavailable Quinazolinedione Sulfonamides” (J Med Chem, 2018).
In brackets after ≈: the same amount, converted by molar mass.

Tests used:
[1] = target: T1, Poly(ADP-ribose) glycohydrolase (Homo sapiens, UniProt Q86W56); assay: Inhibition of PARG in human HeLa cells assessed as induction of MMS-induced PAR chains preincubated for 1 hr followed by MMS addition and measured after 1 hr by Alexofluor 488-conjugated secondary antibody and Hoechst 33342 staining based assay; format: cell-based
Procedure, shortened: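 Acute (1 h) cell-based proof-of-mechanism assay measuring persistence of PAR chains, i.e. blockade of PARG-mediated PAR degradation, across a dose range. EC50 values are means of at least 4 independent measurements, with standard deviations.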

[2] = target: T1, Poly(ADP-ribose) glycohydrolase; assay: Inhibition of human full length PARG using Bt-NAD ribosylated PARP1 substrate after 10 mins by TR-FRET assay
[3] = Clearance in human liver microsomes
[4] = Clearance in mouse liver microsomes
[5] = test system: PARG (human, full length); assay: Selectivity ratio of cytotoxicity for human HeLa cells to EC50 for human full length PARG; format: toxicity, cell-based
[6] = target: T2, ADP-ribosylhydrolase ARH3 (Homo sapiens, UniProt Q9NX46); assay: Inhibition of human full length C-terminus His-tagged ARH3 expressed in Escherichia coli using Bt-NAD ribosylated PARP1 substrate after 30 mins by TR-FRET assay
T2 sequence (Q9NX46 whole entry): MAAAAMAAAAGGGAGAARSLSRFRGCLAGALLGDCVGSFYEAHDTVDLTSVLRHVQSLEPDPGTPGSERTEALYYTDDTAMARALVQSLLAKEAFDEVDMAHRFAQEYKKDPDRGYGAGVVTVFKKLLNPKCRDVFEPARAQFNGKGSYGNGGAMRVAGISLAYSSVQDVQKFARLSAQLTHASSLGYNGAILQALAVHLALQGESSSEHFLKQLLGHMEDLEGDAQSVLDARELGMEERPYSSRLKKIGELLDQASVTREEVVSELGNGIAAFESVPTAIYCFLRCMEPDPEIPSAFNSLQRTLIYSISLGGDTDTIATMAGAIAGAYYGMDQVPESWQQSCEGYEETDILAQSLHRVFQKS

[7] = target: Poly [ADP-ribose] polymerase 1 (Homo sapiens, UniProt P09874); assay: Inhibition of human PARP1 expressed in Escherichia coli using activated DNA as substrate after 60 mins by peroxy glow reagent A/B based assay
HeLa = assay: Cytotoxicity against human HeLa cells after 72 hrs by Hoechst 33342 staining based assay; format: cell-based
[8] = Solubility of the compound by turbidimetric method; format: physicochemical

T1 sequence (Q86W56 whole entry): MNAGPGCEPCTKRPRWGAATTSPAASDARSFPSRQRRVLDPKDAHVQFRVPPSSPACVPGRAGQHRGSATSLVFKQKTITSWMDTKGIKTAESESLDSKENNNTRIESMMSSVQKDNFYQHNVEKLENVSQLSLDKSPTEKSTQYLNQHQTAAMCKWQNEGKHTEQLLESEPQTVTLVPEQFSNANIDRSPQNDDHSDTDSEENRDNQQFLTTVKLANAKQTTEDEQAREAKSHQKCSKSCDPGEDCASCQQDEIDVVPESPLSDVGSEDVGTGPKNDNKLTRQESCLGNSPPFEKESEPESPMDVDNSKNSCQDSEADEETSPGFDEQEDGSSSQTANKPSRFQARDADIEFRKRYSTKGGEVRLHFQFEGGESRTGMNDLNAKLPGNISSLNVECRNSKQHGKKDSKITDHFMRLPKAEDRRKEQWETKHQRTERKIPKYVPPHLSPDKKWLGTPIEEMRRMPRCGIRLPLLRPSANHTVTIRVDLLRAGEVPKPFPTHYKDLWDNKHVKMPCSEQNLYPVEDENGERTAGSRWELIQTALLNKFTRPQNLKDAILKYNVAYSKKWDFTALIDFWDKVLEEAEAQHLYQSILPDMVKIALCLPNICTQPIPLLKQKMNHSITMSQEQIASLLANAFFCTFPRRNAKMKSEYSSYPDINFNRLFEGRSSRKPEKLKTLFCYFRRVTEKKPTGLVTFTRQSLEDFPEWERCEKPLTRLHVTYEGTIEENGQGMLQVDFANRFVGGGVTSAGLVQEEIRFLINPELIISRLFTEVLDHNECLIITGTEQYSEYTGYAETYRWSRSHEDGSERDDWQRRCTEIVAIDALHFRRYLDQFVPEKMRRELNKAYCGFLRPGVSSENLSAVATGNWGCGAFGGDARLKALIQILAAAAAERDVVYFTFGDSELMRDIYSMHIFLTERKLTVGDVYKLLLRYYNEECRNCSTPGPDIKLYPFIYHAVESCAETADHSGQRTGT
Chain of Poly [ADP-ribose] polymerase 1 (P09874 whole entry): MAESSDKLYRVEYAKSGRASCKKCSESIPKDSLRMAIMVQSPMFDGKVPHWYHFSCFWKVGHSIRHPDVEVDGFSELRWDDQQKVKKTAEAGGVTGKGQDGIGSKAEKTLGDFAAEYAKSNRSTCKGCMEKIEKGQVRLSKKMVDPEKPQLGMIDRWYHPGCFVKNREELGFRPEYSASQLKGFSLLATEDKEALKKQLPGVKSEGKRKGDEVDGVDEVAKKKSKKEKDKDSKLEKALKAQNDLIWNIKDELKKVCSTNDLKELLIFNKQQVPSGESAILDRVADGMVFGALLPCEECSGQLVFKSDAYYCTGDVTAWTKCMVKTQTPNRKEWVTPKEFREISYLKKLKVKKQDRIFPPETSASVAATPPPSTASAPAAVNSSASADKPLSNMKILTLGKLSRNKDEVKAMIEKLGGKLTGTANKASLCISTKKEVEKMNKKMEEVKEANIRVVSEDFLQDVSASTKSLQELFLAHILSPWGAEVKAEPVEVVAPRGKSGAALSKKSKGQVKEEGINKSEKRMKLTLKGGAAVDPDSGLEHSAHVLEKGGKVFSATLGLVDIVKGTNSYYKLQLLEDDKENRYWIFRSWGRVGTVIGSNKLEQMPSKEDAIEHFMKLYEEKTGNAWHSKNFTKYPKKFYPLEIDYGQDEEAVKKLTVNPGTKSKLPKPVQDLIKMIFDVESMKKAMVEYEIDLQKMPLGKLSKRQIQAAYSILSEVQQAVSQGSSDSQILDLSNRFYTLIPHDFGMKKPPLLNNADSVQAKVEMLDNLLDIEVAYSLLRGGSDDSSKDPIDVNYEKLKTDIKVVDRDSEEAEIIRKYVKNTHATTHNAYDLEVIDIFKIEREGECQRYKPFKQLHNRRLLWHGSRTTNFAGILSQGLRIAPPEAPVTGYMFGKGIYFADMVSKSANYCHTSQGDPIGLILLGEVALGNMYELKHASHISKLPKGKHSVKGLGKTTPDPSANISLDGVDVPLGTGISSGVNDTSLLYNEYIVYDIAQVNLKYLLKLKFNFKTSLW

Compound	EC50 [1] [nM]	EC50 [2] [nM]	further results
CCn1c(=O)c2cc(S(=O)(=O)NC3(C)CC3)ccc2n(CC)c1=O	1100	1500	
CCn1c(=O)n(Cc2cnn(C)c2)c(=O)c2cc(S(=O)(=O)NC3(C)CC3)ccc21			microsomal CLint [3]: 35 µL/min/mg
Cn1c(=O)c2cc(S(=O)(=O)NC3(C#N)CC3)ccc2n(C)c1=O	14000	5000	
CN(C)CCn1c(=O)n(C)c(=O)c2cc(S(=O)(=O)NC3(C)CC3)ccc21	6400	2000	
COCCn1c(=O)n(C)c(=O)c2cc(S(=O)(=O)NC3(C)CC3)ccc21	6100	1100	
Cn1c(=O)c2cc(S(=O)(=O)NC3(C)CC3)ccc2n(CC#N)c1=O	8900	2800	
CC1(NS(=O)(=O)c2ccc3c(c2)C(=O)c2ccccc2C3=O)CC1	6600	6000	
Cn1c(=O)n(Cc2ccoc2)c(=O)c2cc(S(=O)(=O)NC3(C)CC3)ccc21		6000	
O=C1c2ccccc2C(=O)c2cc(S(=O)(=O)NC3CCC3)ccc21		> 50000	
NC(=O)CCNS(=O)(=O)c1ccc2c(c1)C(=O)c1ccccc1C2=O		> 150000	
Cn1c(=O)n(CC2CCCCC2)c(=O)c2cc(S(=O)(=O)NC3(C)CC3)ccc21		> 150000	
Cn1c(=O)n(Cc2cncs2)c(=O)c2cc(S(=O)(=O)NC3(C)CC3)ccc21		1200	
Cc1noc(Cn2c(=O)c3cc(S(=O)(=O)NC4(C)CC4)ccc3n(C)c2=O)n1		5000	
Cn1c(=O)n(Cc2ccccn2)c(=O)c2cc(S(=O)(=O)NC3(C)CC3)ccc21		16000	
Cn1nnnc1Cn1c(=O)c2cc(S(=O)(=O)NC3(C)CC3)ccc2n(C)c1=O		3000	
Cn1c(=O)n(CC2COC2)c(=O)c2cc(S(=O)(=O)NC3(C)CC3)ccc21		7000	
Cn1c(=O)n(CC#N)c(=O)c2cc(S(=O)(=O)NC3(C)CC3)ccc21		1100	
COCCNS(=O)(=O)c1ccc2c(c1)C(=O)c1ccccc1C2=O		> 150000	
O=C1c2ccccc2C(=O)c2cc(S(=O)(=O)NC3CC3)ccc21	22000	13000	
Cc1nc(C)c(Cn2c(=O)c3cc(S(=O)(=O)NC4(C)CC4)ccc3n(C)c2=O)s1		910	
CCn1c(=O)n(C)c(=O)c2cc(S(=O)(=O)NC3(C)CC3)ccc21	3600	1300	
O=C1c2ccccc2C(=O)c2cc(S(=O)(=O)NCC3CC3)ccc21		24000	

Compound	EC50 [1] [nM]	EC50 [2] [nM]	further results
Cn1c(=O)n(-c2ccccc2)c(=O)c2cc(S(=O)(=O)NC3(C)CC3)ccc21		23000	
Cn1c(=O)[nH]c2ccc(S(=O)(=O)NC3(C)CC3)cc2c1=O	8100	4000	
CCNS(=O)(=O)c1ccc2c(c1)C(=O)c1ccccc1C2=O		110000	
Cn1c(=O)n(Cc2ccccc2)c(=O)c2cc(S(=O)(=O)NC3(C)CC3)ccc21		26000	
O=c1[nH]c2ccc(S(=O)(=O)NC3CC3)cc2c2ccccc12		50000	
Cn1c(=O)c2cc(S(=O)(=O)NC3(C)CC3)ccc2n(Cc2ccccc2)c1=O	2300	1300	
Cn1c(=O)c2cc(S(=O)(=O)NC3(C)CC3)ccc2n(Cc2ccncc2)c1=O		2400	
Cc1nc(-c2ccccc2)c(Cn2c(=O)c3cc(S(=O)(=O)NC4(C)CC4)ccc3n(C)c2=O)s1		12000	
CCn1c(=O)c2cc(S(=O)(=O)NC3(C)CC3)ccc2n(C)c1=O		4000	
NC(=O)CNS(=O)(=O)c1ccc2c(c1)C(=O)c1ccccc1C2=O		> 150000	
CC(C)(C)NS(=O)(=O)c1ccc2c(c1)C(=O)c1ccccc1C2=O	30000	81000	Activity (HeLa): 16 µM; solubility kinetic [8]: 20 µM (≈ 6.87 µg/mL)
Cc1cc(Cn2c(=O)c3cc(S(=O)(=O)NC4(C)CC4)ccc3n(C)c2=O)no1		5200	
Cn1c(=O)c2cc(S(=O)(=O)NC(C)(C)C)ccc2n(C)c1=O		110000	
Cc1nnc(Cn2c(=O)c3cc(S(=O)(=O)NC4(C)CC4)ccc3n(C)c2=O)o1		1800	
Cc1nnsc1Cn1c(=O)c2cc(S(=O)(=O)NC3(C)CC3)ccc2n(C)c1=O		880	
CCn1c(=O)c2cc(S(=O)(=O)NC3(C#N)CC3)ccc2n(CC)c1=O	5600	1800	
Cn1c(=O)n(Cc2ccsc2)c(=O)c2cc(S(=O)(=O)NC3(C)CC3)ccc21		20000	
Cn1c(=O)n(Cc2cocn2)c(=O)c2cc(S(=O)(=O)NC3(C)CC3)ccc21		21000	
N#CC1(NS(=O)(=O)c2ccc3c(c2)C(=O)c2ccccc2C3=O)CC1	19000	3300	
Cc1nonc1Cn1c(=O)c2cc(S(=O)(=O)NC3(C)CC3)ccc2n(C)c1=O		2100	
Cn1c(=O)n(Cc2nccs2)c(=O)c2cc(S(=O)(=O)NC3(C)CC3)ccc21		13000	

Now from value to compound, other results behind:

EC50 [1] [nM]	EC50 [2] [nM]	Compound	further results
270	64	Cc1cc(Cn2c(=O)n(Cc3nnc(C)s3)c(=O)c3cc(S(=O)(=O)NC4(C)CC4)ccc32)n(C)n1	microsomal CLint [3]: 15 µL/min/mg; microsomal CLint [4]: 35 µL/min/mg
76	100	C#CCn1c(=O)n(Cc2cc(C)no2)c(=O)c2cc(S(=O)(=O)NC3(C)CC3)ccc21	microsomal CLint [3]: 72 µL/min/mg
270	250	C#CCn1c(=O)n(CC#N)c(=O)c2cc(S(=O)(=O)NC3(C)CC3)ccc21	microsomal CLint [3]: 10 µL/min/mg; microsomal CLint [4]: 63 µL/min/mg
120	38	Cc1cc(Cn2c(=O)c3cc(S(=O)(=O)NC4(C)CC4)ccc3n(Cc3cc(C)nn3C)c2=O)on1	microsomal CLint [3]: 37 µL/min/mg
2700	560	Cn1c(=O)c2cc(S(=O)(=O)NC3(C)CC3)ccc2n(CC2CCCCC2)c1=O	
620	440	Cn1c(=O)c2cc(S(=O)(=O)NC3(C)CC3)ccc2n(CC2CC2)c1=O	selectivity ratio [5]: > 100; EC50 [6]: > 100000 nM; EC50 [7]: > 150000 nM
28	19	Cc1ncc(Cn2c(=O)c3cc(S(=O)(=O)NC4(C)CC4)ccc3n(CC3CC3)c2=O)s1	microsomal CLint [3]: 160 µL/min/mg; EC50 [6]: > 100000 nM; EC50 [7]: > 150000 nM
	450	CCn1cc(Cn2c(=O)c3cc(S(=O)(=O)NC4(C)CC4)ccc3n(C)c2=O)cn1	
56	29	Cn1cc(Cn2c(=O)c3cc(S(=O)(=O)NC4(C)CC4)ccc3n(CC3CC3)c2=O)cn1	microsomal CLint [3]: 81 µL/min/mg
	470	Cc1cc(Cn2c(=O)c3cc(S(=O)(=O)NC4(C)CC4)ccc3n(C)c2=O)on1	
	180	Cc1nc(C)c(Cn2c(=O)n(C)c(=O)c3cc(S(=O)(=O)NC4(C)CC4)ccc32)s1	
120	330	CCn1c(=O)n(Cc2cc(C)no2)c(=O)c2cc(S(=O)(=O)NC3(C)CC3)ccc21	microsomal CLint [3]: 26 µL/min/mg
1100	270	CC1(NS(=O)(=O)c2ccc3c(c2)c(=O)n(CC#N)c(=O)n3CC2CC2)CC1	microsomal CLint [3]: 17 µL/min/mg; microsomal CLint [4]: 36 µL/min/mg
250	710	C#CCn1c(=O)n(C)c(=O)c2cc(S(=O)(=O)NC3(C)CC3)ccc21	
88	23	Cc1cc(Cn2c(=O)n(Cc3cnn(C)c3)c(=O)c3cc(S(=O)(=O)NC4(C)CC4)ccc32)n(C)n1	microsomal CLint [3]: 34 µL/min/mg; selectivity ratio [5]: > 100; EC50 [6]: > 100000 nM; EC50 [7]: > 150000 nM
560	280	Cc1cc(Cn2c(=O)n(CC#N)c(=O)c3cc(S(=O)(=O)NC4(C)CC4)ccc32)n(C)n1	microsomal CLint [3]: 20 µL/min/mg
120	240	CCn1c(=O)n(Cc2nnc(C)s2)c(=O)c2cc(S(=O)(=O)NC3(C)CC3)ccc21	microsomal CLint [3]: 17 µL/min/mg; microsomal CLint [4]: 30 µL/min/mg
37	26	Cc1cc(Cn2c(=O)n(Cc3cnc(C)s3)c(=O)c3cc(S(=O)(=O)NC4(C)CC4)ccc32)n(C)n1	microsomal CLint [3]: 79 µL/min/mg; selectivity ratio [5]: > 100
82	45	C#CCn1c(=O)n(Cc2cnc(C)s2)c(=O)c2cc(S(=O)(=O)NC3(C)CC3)ccc21	microsomal CLint [3]: 100 µL/min/mg
9.2	4.8	Cc1ncc(Cn2c(=O)c3cc(S(=O)(=O)NC4(C)CC4)ccc3n(Cc3sc(C)nc3C)c2=O)s1	microsomal CLint [3]: 140 µL/min/mg
130	52	C#CCn1c(=O)n(Cc2cnn(C)c2)c(=O)c2cc(S(=O)(=O)NC3(C)CC3)ccc21	microsomal CLint [3]: 42 µL/min/mg
49	55	Cc1cc(Cn2c(=O)c3cc(S(=O)(=O)NC4(C)CC4)ccc3n(CC3CC3)c2=O)on1	microsomal CLint [3]: 80 µL/min/mg
	370	Cn1c(=O)n(Cc2cnn(CC#N)c2)c(=O)c2cc(S(=O)(=O)NC3(C)CC3)ccc21	
20	6	Cc1nc(C)c(Cn2c(=O)n(Cc3cnn(C)c3)c(=O)c3cc(S(=O)(=O)NC4(C)CC4)ccc32)s1	microsomal CLint [3]: 97 µL/min/mg
